Compound activity as filed in PubChem BioAssay.
Many of the other results were omitted from the sample, so hits are more common in it than they were.
T cruzi HTS: blocks T. cruzi growth inside host cells; intracellular Trypanosoma cruzi in host cells, plate reader; activity score (inhibition), % at 5.01 µM; 22,000 tested, 4.9% active; AID 651903; in the data active means activity score above about 55%;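 further: parasites and compound incubated about four days before reading; 0% = median of neutral control wells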
A1 apoptosis 2: blocks A1, raising caspase activity | MEF A1-2A-BIM cells, caspase-Glo luminescence, 3 h; percent of clofoctol response, DMSO zero | caspase activation, % (concentration not given with the values) | 24,000 tested, under 10 active; in the data active means caspase activation above about 5.9%
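Evaluation: Caspase-3/7 activity from luminescence increase | Assay system: A1-2A-BIM mouse embryonic fibroblasts | Quantity: 2500 MEF cells/well | Medium: RPMI-1640 plus 10% FBS | Detection: Caspase-Glo 3/7 luminescence, 1 h at room temperature | Dosing: 50 nL compound per well, pinned | Timing: Cells settled overnight, compound exposure 3 h at 37 °C, 5% CO2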
INS-1E rescue: INS-1E beta cell protection from cytokine death | INS-1E cytokine-induced death, ATP luminescence, 48 h; normalised: neutral wells 0, positive control 100 | 20,000 tested, 0.1% active | protection from cytokine-induced ATP loss, % at 10 µM | AID 488910;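 active means mean replicate protection from cytokine-induced ATP loss at least 50% and at least 75% of replicates each reaching 50%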
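Material: INS-1E rat cells; Quantity: 8000 cells/well; Buffer or medium: phenol-red-free RPMI with 5% fetal bovine serum; Probe or stimulus: cytokine cocktail of IFN-γ, TNF-α and IL-1β; Compound dosing: single test concentration per compound, delivered by pin transfer; Incubation: 48 h co-treatment, 10 min post-lysis read; Signal: CellTiter-Glo luminescence.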
Starred values were filed as active, the others as inactive; ? = inconclusive; / = no result given.

SMILES | T cruzi HTS | A1 apoptosis 2 | INS-1E rescue
C[C@H](CO)N1C[C@H](C)[C@@H](CN(C)Cc2ccc(-c3ccccc3)cc2)Oc2c(NC(=O)NC3CCCCC3)cccc2C1=O | 68* | / | -19
COc1ccc(S(=O)(=O)Nc2ccc3c(c2)CC(=O)N([C@H](C)CO)C[C@@H](C)[C@H](CN(C)Cc2ccc4c(c2)OCO4)O3)cc1 | 66* | / | 3
CNC[C@@H]1Oc2ccc(NC(=O)Nc3ccccc3)cc2C(=O)N([C@H](C)CO)C[C@H]1C | -13 | / | 8
COCCOC(=O)N1C(=O)[C@@]2(c3cc(C#CCC(C(=O)OC)C(=O)OC)ccc31)[C@H](C(N)=O)[C@H]1C(=O)O[C@H](c3ccccc3)[C@H](c3ccccc3)N1[C@@H]2c1ccccc1OCCO | / | 1 | /
Cc1ccc(S(=O)(=O)N(C)C[C@@H]2Oc3ccc(NC(=O)Nc4ccc(C(F)(F)F)cc4)cc3CC(=O)N([C@@H](C)CO)C[C@@H]2C)cc1 | ? | / | -57
O=C(N/N=C/c1c(O)ccc2ccccc12)c1ccccn1 | / | 0 | /
C=CCC/C=N/NC(=O)CCCCCC(=O)O | -15 | 0 | -1
COc1cc2c(cc1OC)CN(C(=O)[C@@H]1[C@H]3C(=O)O[C@H](c4ccccc4)[C@H](c4ccccc4)N3[C@H](c3ccccc3OCCO)[C@@]13C(=O)Nc1ccc(C#CCCO)cc13)CC2 | / | -2 | /
C[C@H]1CCCCO[C@H](CN(C)Cc2ccc(Cl)c(Cl)c2)[C@@H](C)CN([C@@H](C)CO)C(=O)c2cc(NS(=O)(=O)c3ccc(F)cc3)ccc2O1 | / | -1 | /
C[C@@H]1CN([C@H](C)CO)C(=O)Cc2cc(NC(=O)Cc3cn(C)c4ccccc34)ccc2O[C@H]1CN(C)Cc1ccc(C(F)(F)F)cc1 | 63* | 0 | 3
O=C(/C=C/c1ccc(OCCCCc2ccccc2)cc1)NO | / | 3 | /
O=C(CCCCC(=O)N/N=C/c1cccs1)NO | 15 | / | 6
C[C@H]1CN([C@@H](C)CO)C(=O)Cc2cc(NS(=O)(=O)c3ccc(F)cc3)ccc2O[C@H]1CN(C)Cc1ccc(Cl)c(Cl)c1 | 40 | / | -15
COc1ccc(C#Cc2ccc3c(c2)[C@]2(C(=O)N3)[C@H](C(N)=O)[C@H]3C(=O)O[C@H](c4ccccc4)[C@H](c4ccccc4)N3[C@@H]2c2ccccc2OCCO)cc1 | / | -1 | /
C[C@@H]1CN([C@H](C)CO)C(=O)c2cccc(NS(=O)(=O)c3ccc(Cl)cc3)c2O[C@@H]1CN(C)C(=O)Nc1ccc(C(F)(F)F)cc1 | 2 | 1 | -33
O=C1N(CCS(=O)(=O)c2ccccc2)Cc2ccccc2[C@@H]2OC(c3ccc(OCCCO)cc3)=N[C@]12Cc1ccccc1 | / | -1 | /
CC(C)NC(=O)N(C)C[C@H]1Oc2ccc(NS(=O)(=O)c3ccc(F)cc3)cc2C(=O)N([C@@H](C)CO)C[C@@H]1C | 10 | 0 | 6
Cc1ccc(S(=O)(=O)N(C)C[C@@H]2Oc3ccc(NS(=O)(=O)c4ccc(Cl)cc4)cc3C(=O)N([C@H](C)CO)C[C@@H]2C)cc1 | 40 | 1 | 5
C[C@@H]1CN([C@H](C)CO)C(=O)Cc2cc(NC(=O)Nc3ccc(C(F)(F)F)cc3)ccc2O[C@H]1CN(C)Cc1ccc(C(F)(F)F)cc1 | 81* | 0 | -1
C[C@@H]1CN([C@H](C)CO)C(=O)Cc2cc(NS(=O)(=O)c3ccc(Cl)cc3)ccc2O[C@H]1CN(C)Cc1ccc(C(F)(F)F)cc1 | 64* | 0 | -12
C[C@H](CO)N1C[C@H](C)[C@H](CN(C)S(=O)(=O)c2ccccc2)Oc2ncc(C#Cc3ccc(C(F)(F)F)cc3)cc2C1=O | 78* | 1 | /
C[C@@H]1CN([C@H](C)CO)C(=O)Cc2cc(NC(=O)Nc3ccc(C(F)(F)F)cc3)ccc2O[C@H]1CN(C)Cc1ccc(Oc2ccccc2)cc1 | 62* | 0 | -16
O=C(N=NC=C1C=CN(O)C=C1)c1ccccc1O | -5 | -1 | -35
Cc1ccccc1/C=N/NC(=O)CCCCC(=O)NO | 2 | / | 67*
Cc1noc(C)c1S(=O)(=O)Nc1ccc2c(c1)CC(=O)N([C@H](C)CO)C[C@@H](C)[C@@H](CN(C)Cc1ccc(-c3ccccc3)cc1)O2 | 60* | -2 | -21
SMILES | T cruzi HTS | A1 apoptosis 2 | INS-1E rescue
O=C(NN=C1CCCCCC1)c1ccccn1 | -21 | 1 | 2
C[C@@H]1CCCCO[C@H](CN(C)S(=O)(=O)c2ccc(F)cc2)[C@@H](C)CN([C@H](C)CO)C(=O)c2cc(NC(=O)Nc3ccc(F)cc3)ccc2O1 | 14 | 0 | -7
C[C@H]1CN([C@@H](C)CO)C(=O)c2cccc(NC(=O)c3nc4ccccc4s3)c2O[C@H]1CN(C)Cc1ccc2c(c1)OCO2 | 57* | / | -21
COc1ccc(NC(=O)N(C)C[C@@H]2Oc3ncc(-c4cccc(C(F)(F)F)c4)cc3C(=O)N([C@H](C)CO)C[C@@H]2C)cc1 | 59* | -1 | /
C[C@@H]1CN([C@@H](C)CO)C(=O)c2cc(NS(=O)(=O)c3ccccc3)ccc2O[C@H]1CN(C)Cc1ccc(C(F)(F)F)cc1 | 44 | / | -18
C[C@@H]1CN([C@@H](C)CO)C(=O)c2cccc(NC(=O)C3CC3)c2O[C@H]1CN(C)Cc1ccc(C(=O)Nc2ccccc2N)cc1 | 38 | 0 | -10
